Assay results published in ChEMBL document CHEMBL5058577, “EUbOPEN Chemogenomics Library 2 (Multiplex)” (2022).

Test system: Fibroblast
Assay: Multiplex assay against human fibroblast
Format: toxicity, cell-based
How it was run: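 On a CQ1 microscope at 37°C and 5% CO2, live cells were imaged after compound addition. They had been stained at seeding with Hoechst33342, BioTracker Green Microtubule Cytoskeleton Dye, MitoTracker Red and Annexin V Alexa Fluor 680. CellPathfinder machine-learning gating assigned cells to Hoechst high-intensity objects or normal cells, normal cells to healthy, pyknosed or fragmented nuclei, and pyknosed cells to mitotic or apoptotic. Tubulin, mitochondrial-mass and membrane-permeability phenotypes are per cents of healthy-nucleus cells.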

[1] = 12 h, 1 µM, compound concentration 1 uM, replicate 1
[2] = 12 h, 1 µM, compound concentration 1 uM, replicate 2
[3] = 12 h, 10 µM, compound concentration 10 uM, replicate 1
[4] = 12 h, 10 µM, compound concentration 10 uM, replicate 2
[5] = 24 h, 1 µM, compound concentration 1 uM, replicate 1
[6] = 24 h, 1 µM, compound concentration 1 uM, replicate 2
[7] = 24 h, 10 µM, compound concentration 10 uM, replicate 1
[8] = 24 h, 10 µM, compound concentration 10 uM, replicate 2
[9] = 48 h, 1 µM, compound concentration 1 uM, replicate 1
[10] = 48 h, 1 µM, compound concentration 1 uM, replicate 2
[11] = 48 h, 10 µM, compound concentration 10 uM, replicate 1
[12] = 48 h, 10 µM, compound concentration 10 uM, replicate 2

Which “Population Apoptotic (%)” value [1] does the source give for `CC(F)(F)CN1CCOc2c(nn(-c3ccccc3Cl)c2-c2ccc(Cl)cc2)C1=O` here?
The value was 42%.

And the “Population Healthy Nuclei (%)” value [1]?
Its value is 66%.

And the “Population Hoechst High Intensity Objects (%)” value [1]?
Its value is 0%.

What about the “Population Mitochondria Different-Phenotype (%)” value [1] of the same molecule?
The value was 4%.

What about the “Population Mitotic Cells (%)” value [1] of the same molecule?
The value was 57%.

And the “Population Normal (%)” value [1]?
Its value is 99%.

What about the “Population Pyknosed Nuclei (%)” value [1] of the same molecule?
Its value is 15%.

What about the “Total Cell Count” value [1] of the same molecule?
Its value is 125.

And the “Population Apoptotic (%)” value [2]?
The value was 31%.

What about the “Population Healthy Nuclei (%)” value [2] of the same molecule?
The value was 48%.

And the “Population Mitochondria Different-Phenotype (%)” value [2]?
Its value is 10%.

And the “Population Mitotic Cells (%)” value [2]?
The value was 68%.

What about the “Population Normal (%)” value [2] of the same molecule?
The value was 93%.

And the “Population Pyknosed Nuclei (%)” value [2]?
The value was 25%.

And the “Population Tubulin-Different-Phenotype (%)” value [2]?
Its value is 61%.

What about the “Total Cell Count” value [2] of the same molecule?
The value was 122.

What about the “Population Apoptotic (%)” value [3] of the same molecule?
The value was 47%.

And the “Population Healthy Nuclei (%)” value [3]?
The value was 66%.

And the “Population Hoechst High Intensity Objects (%)” value [3]?
The value was 1%.

And the “Population Mitochondria Different-Phenotype (%)” value [3]?
The value was 19%.

What about the “Population Mitotic Cells (%)” value [3] of the same molecule?
The value was 52%.

And the “Population Normal (%)” value [3]?
Its value is 98%.

What about the “Population Pyknosed Nuclei (%)” value [3] of the same molecule?
The value was 17%.

And the “Population Tubulin-Different-Phenotype (%)” value [3]?
Its value is 49%.

And the “Total Cell Count” value [3]?
The value was 109.

And the “Population Apoptotic (%)” value [4]?
The value was 30%.

And the “Population Healthy Nuclei (%)” value [4]?
The value was 53%.

And the “Population Hoechst High Intensity Objects (%)” value [4]?
The value was 5%.

And the “Population Mitochondria Different-Phenotype (%)” value [4]?
Its value is 8%.

What about the “Population Mitotic Cells (%)” value [4] of the same molecule?
The value was 70%.

What about the “Population Normal (%)” value [4] of the same molecule?
The value was 94%.

What about the “Population Pyknosed Nuclei (%)” value [4] of the same molecule?
The value was 15%.

And the “Population Tubulin-Different-Phenotype (%)” value [4]?
The value was 57%.

What about the “Total Cell Count” value [4] of the same molecule?
Its value is 134.

What about the “Population Apoptotic (%)” value [5] of the same molecule?
Its value is 61%.

What about the “Population Healthy Nuclei (%)” value [5] of the same molecule?
The value was 65%.

What about the “Population Hoechst High Intensity Objects (%)” value [5] of the same molecule?
Its value is 1%.

And the “Population Mitochondria Different-Phenotype (%)” value [5]?
The value was 2%.

And the “Population Mitotic Cells (%)” value [5]?
Its value is 38%.

And the “Population Normal (%)” value [5]?
Its value is 98%.

What about the “Population Pyknosed Nuclei (%)” value [5] of the same molecule?
Its value is 15%.

What about the “Total Cell Count” value [5] of the same molecule?
Its value is 119.

And the “Population Apoptotic (%)” value [6]?
The value was 64%.

And the “Population Healthy Nuclei (%)” value [6]?
Its value is 52%.

And the “Population Hoechst High Intensity Objects (%)” value [6]?
Its value is 4%.

And the “Population Mitochondria Different-Phenotype (%)” value [6]?
The value was 10%.

What about the “Population Mitotic Cells (%)” value [6] of the same molecule?
The value was 36%.

What about the “Population Normal (%)” value [6] of the same molecule?
The value was 95%.

What about the “Population Pyknosed Nuclei (%)” value [6] of the same molecule?
The value was 20%.

What about the “Population Tubulin-Different-Phenotype (%)” value [6] of the same molecule?
Its value is 75%.

And the “Total Cell Count” value [6]?
Its value is 129.

What about the “Population Apoptotic (%)” value [7] of the same molecule?
The value was 33%.

And the “Population Healthy Nuclei (%)” value [7]?
Its value is 65%.

What about the “Population Hoechst High Intensity Objects (%)” value [7] of the same molecule?
Its value is 0%.

What about the “Population Mitochondria Different-Phenotype (%)” value [7] of the same molecule?
Its value is 26%.

And the “Population Mitotic Cells (%)” value [7]?
The value was 66%.

What about the “Population Normal (%)” value [7] of the same molecule?
Its value is 99%.

And the “Population Pyknosed Nuclei (%)” value [7]?
The value was 10%.

And the “Population Tubulin-Different-Phenotype (%)” value [7]?
Its value is 58%.

And the “Total Cell Count” value [7]?
Its value is 111.

What about the “Population Apoptotic (%)” value [8] of the same molecule?
The value was 35%.

And the “Population Healthy Nuclei (%)” value [8]?
The value was 54%.

And the “Population Hoechst High Intensity Objects (%)” value [8]?
Its value is 1%.

And the “Population Mitochondria Different-Phenotype (%)” value [8]?
Its value is 10%.

What about the “Population Mitotic Cells (%)” value [8] of the same molecule?
The value was 64%.

And the “Population Normal (%)” value [8]?
The value was 98%.

What about the “Population Pyknosed Nuclei (%)” value [8] of the same molecule?
The value was 14%.

And the “Population Tubulin-Different-Phenotype (%)” value [8]?
The value was 60%.

What about the “Total Cell Count” value [8] of the same molecule?
Its value is 121.

And the “Population Apoptotic (%)” value [9]?
Its value is 56%.

And the “Population Healthy Nuclei (%)” value [9]?
Its value is 63%.

What about the “Population Hoechst High Intensity Objects (%)” value [9] of the same molecule?
Its value is 1%.

And the “Population Mitochondria Different-Phenotype (%)” value [9]?
The value was 2%.

What about the “Population Mitotic Cells (%)” value [9] of the same molecule?
Its value is 43%.

What about the “Population Normal (%)” value [9] of the same molecule?
Its value is 98%.

And the “Population Pyknosed Nuclei (%)” value [9]?
The value was 11%.

And the “Population Tubulin-Different-Phenotype (%)” value [9]?
The value was 35%.

And the “Total Cell Count” value [9]?
Its value is 136.

And the “Population Apoptotic (%)” value [10]?
Its value is 40%.

What about the “Population Healthy Nuclei (%)” value [10] of the same molecule?
The value was 53%.

And the “Population Hoechst High Intensity Objects (%)” value [10]?
The value was 4%.

What about the “Population Mitochondria Different-Phenotype (%)” value [10] of the same molecule?
Its value is 21%.

And the “Population Mitotic Cells (%)” value [10]?
Its value is 60%.

And the “Population Normal (%)” value [10]?
Its value is 95%.

What about the “Population Pyknosed Nuclei (%)” value [10] of the same molecule?
The value was 7%.

And the “Population Tubulin-Different-Phenotype (%)” value [10]?
Its value is 72%.

What about the “Total Cell Count” value [10] of the same molecule?
The value was 135.

What about the “Population Apoptotic (%)” value [11] of the same molecule?
Its value is 78%.

And the “Population Healthy Nuclei (%)” value [11]?
Its value is 56%.

And the “Population Hoechst High Intensity Objects (%)” value [11]?
The value was 1%.

And the “Population Mitochondria Different-Phenotype (%)” value [11]?
The value was 22%.

What about the “Population Mitotic Cells (%)” value [11] of the same molecule?
Its value is 21%.

What about the “Population Normal (%)” value [11] of the same molecule?
Its value is 98%.

What about the “Population Pyknosed Nuclei (%)” value [11] of the same molecule?
Its value is 11%.

And the “Total Cell Count” value [11]?
The value was 120.

And the “Population Apoptotic (%)” value [12]?
The value was 54%.

And the “Population Healthy Nuclei (%)” value [12]?
The value was 54%.

And the “Population Mitochondria Different-Phenotype (%)” value [12]?
Its value is 7%.

What about the “Population Mitotic Cells (%)” value [12] of the same molecule?
The value was 45%.

What about the “Population Pyknosed Nuclei (%)” value [12] of the same molecule?
Its value is 7%.

And the “Population Tubulin-Different-Phenotype (%)” value [12]?
Its value is 57%.

And the “Total Cell Count” value [12]?
The value was 141.
